What follows are compounds tested against Translocator protein (Rattus norvegicus, UniProt P16257) (assay: Displacement of [3H]PK115 from peripheral benzodiazepine receptor in Sprague-Dawley rat cortical membrane).
Summary of the method: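 Male Sprague–Dawley rats, 200–250 g; cerebral cortex homogenized in ice-cold PBS pH 7.4, washed twice by centrifugation at 40,000g. Filtration on PEI-presoaked GF/B filters, scintillation counting. IC50 from 6–10 concentrations in triplicate; mean ± SEM of three determinations.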

Sequence of Translocator protein (P16257 whole entry, looked up): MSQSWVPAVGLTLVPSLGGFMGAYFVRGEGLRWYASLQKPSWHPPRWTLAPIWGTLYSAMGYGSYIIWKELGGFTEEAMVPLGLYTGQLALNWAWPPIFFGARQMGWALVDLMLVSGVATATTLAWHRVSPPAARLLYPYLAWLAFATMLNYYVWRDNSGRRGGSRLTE

SMILES | IC50
CN(Cc1ccccc1)C(=O)/C=C1\c2nc3ccccc3cc2C(=O)N1c1ccc(Cl)cc1 | 26 nM
COc1ccc(NC(=O)/C=C2\c3nc4ccccc4cc3C(=O)N2c2ccc(Cl)cc2)cc1 | 76 nM
COc1ccc(N(C)C/C=C2\c3nc4ccccc4cc3C(=O)N2c2ccc(Cl)cc2)cc1 | 2360 nM
C#CCN(C)C(=O)/C=C1\c2nc3ccccc3cc2C(=O)N1c1ccc(Cl)cc1 | 320 nM
CN(C(=O)/C=C1\c2nc3ccccc3cc2C(=O)N1c1ccc(Cl)cc1)c1ccc(O)cc1 | 74 nM
CN(C(=O)/C=C1\c2nc3ccccc3cc2C(=O)N1c1ccc(Cl)cc1)c1ccccc1 | 44 nM
CCN(Cc1ccccc1)C(=O)/C=C1\c2nc3ccccc3cc2C(=O)N1c1ccc(Cl)cc1 | 15 nM

Stronger by IC50, values ahead:

IC50 | SMILES
12 nM | COc1ccc(N(C)C(=O)/C=C2\c3nc4ccccc4cc3C(=O)N2c2ccccc2)cc1
10 nM | CN(C(=O)/C=C1\c2nc3ccccc3cc2C(=O)N1c1ccccc1)c1ccc(Cl)cc1
0.9 nM | COc1ccc(N(C)C(=O)/C=C2\c3nc4ccccc4cc3C(=O)N2c2ccc(Cl)cc2)cc1
0.62 nM | CN(C(=O)/C=C1\c2nc3ccccc3cc2C(=O)N1c1ccc(Cl)cc1)c1ccc(Cl)cc1

Reference: ChEMBL document CHEMBL1142386, “Synthesis and structure-activity relationship studies in peripheral benzodiazepine receptor ligands related to alpidem” (Bioorg Med Chem, 2008)
